Rows were chosen to be rich in hits. Some 5% of all compounds tested hit in one or more screens of this group.
UPR CHOP act = apoptotic UPR (CHOP) activation. CHO-CHOP luciferase reporter, luminescence; percent of tunicamycin response over DMSO baseline. hit rate 0.34% among 330,000. activation, % at 10 µM;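 active = at 10 µM dose, activation of 40% or more, normalized to positive control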;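 note: 100% = tunicamycin at 10 µg/mL and 0% = DMSO alone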
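System: CHO-CHOP luciferase reporter cell line; amount: 500 cells/well; buffer or medium: F12 medium containing 10% fetal bovine serum; incubation: 6 h compound exposure at 37 °C after overnight seeding; measured by: luciferase luminescence after 10 min with Steady-Glo reagent; evaluation: % reporter activation, DMSO baseline versus tunicamycin full activation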
UPR XBP1 act = adaptive UPR (XBP1) activation; hit rate 0.33% among 330,000; activation, % at 20 µM; CHO-XBP1 luciferase reporter, IRE1-XBP1 UPR activation, luminescence; percent of tunicamycin response, DMSO as zero; AID 463104;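 active = versus positive control, 20 µM dose yields 30% or more activation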;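 note: 100% = tunicamycin at 10 µg/mL and 0% = DMSO only wells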
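Assay system: IRE1-XBP1 luciferase reporter CHO line. Input: 1000 cells/well. Buffer or medium: F12 with 10% serum. Doses: 20 µM, 1% DMSO. Times: overnight seeding at 37 °C, 6 h compound treatment at 37 °C. Technique: Steady-Glo luciferase glow luminescence, 10 min after reagent addition.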
Beta cell apopt = beta cell apoptosis inhibition. protection from apoptosis, % (test concentration not listed). INS-1E cytokine-induced death, ATP luminescence, 48 h; percent of positive-control rescue, neutral wells zero. AID 435005. hit rate 0.8% among 300,000;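 active = Every replicate reaches about 75%, or at least half do and their mean reaches it too, limit read from the data; inconclusive = At least half of replicates reach the limit but their mean does not; inactive = Under half of replicates reach the limit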;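 note: 0% = cytokine-treated negative control wells and 100% = positive control rescue; higher means more ATP so stronger rescue from cytokine killing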
CSC inhib = blocks cancer stem cells | cancer stem cell-like cells viability, luminescence | inhibition, % at 7.5 µM | hit rate 1.1% among 300,000 | AID 2717; in the data active = inhibition above about 75%; inconclusive = no clear call, values can overlap the other calls; tested in HMLE shEcad cells
Mdm2-MdmX inh = human Mdm2/MdmX binding inhibition. O15151+Q00987. SaOS-2 split-luciferase Mdm2/MdmX complementation, luminescence. inhibition, % at 8 µM. hit rate 3% among 330,000. AID 485346;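 active = inhibition of at least 50% at 8 µM in the primary screen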
Target sequence (O15151 whole entry, looked up): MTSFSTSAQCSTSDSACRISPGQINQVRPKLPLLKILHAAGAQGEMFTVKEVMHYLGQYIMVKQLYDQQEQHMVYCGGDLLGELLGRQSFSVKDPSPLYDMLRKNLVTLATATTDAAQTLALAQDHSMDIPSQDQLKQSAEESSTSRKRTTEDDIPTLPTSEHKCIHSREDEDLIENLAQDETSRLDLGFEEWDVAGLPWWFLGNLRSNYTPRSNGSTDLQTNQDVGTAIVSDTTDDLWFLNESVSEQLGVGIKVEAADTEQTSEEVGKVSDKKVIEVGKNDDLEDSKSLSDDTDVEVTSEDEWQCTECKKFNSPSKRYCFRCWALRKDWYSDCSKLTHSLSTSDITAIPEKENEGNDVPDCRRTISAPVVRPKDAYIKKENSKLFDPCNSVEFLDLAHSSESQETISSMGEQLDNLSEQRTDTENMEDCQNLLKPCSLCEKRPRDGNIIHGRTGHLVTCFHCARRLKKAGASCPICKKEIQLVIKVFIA
Target sequence (Q00987 whole entry, looked up): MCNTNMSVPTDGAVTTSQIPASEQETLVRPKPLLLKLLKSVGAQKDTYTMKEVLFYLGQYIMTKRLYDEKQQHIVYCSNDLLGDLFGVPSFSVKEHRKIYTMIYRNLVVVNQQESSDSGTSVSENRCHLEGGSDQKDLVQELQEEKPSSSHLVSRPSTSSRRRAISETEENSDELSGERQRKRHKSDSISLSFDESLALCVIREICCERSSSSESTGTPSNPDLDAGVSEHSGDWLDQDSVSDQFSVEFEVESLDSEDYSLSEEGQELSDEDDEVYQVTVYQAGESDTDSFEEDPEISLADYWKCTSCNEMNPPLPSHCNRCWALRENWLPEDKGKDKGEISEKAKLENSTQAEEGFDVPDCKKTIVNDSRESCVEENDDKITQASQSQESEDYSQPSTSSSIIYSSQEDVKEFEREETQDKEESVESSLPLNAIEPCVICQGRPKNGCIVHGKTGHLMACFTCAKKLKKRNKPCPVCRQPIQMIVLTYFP
T cruzi repl = blocks replication of Trypanosoma cruzi; T. cruzi beta-gal in NIH3T3, luminescence, 90 h; inhibition, % (test concentration not listed); hit rate 1.4% among 300,000; AID 1885;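 active = mean inhibition across valid replicates above about 55%, limit read from the data; inconclusive = mean below that limit but half or more replicates reach it; inactive = mean below it, under half of replicates reach it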;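 note: signal also drops with host cell toxicity which is not excluded here; 0% = plate median of DMSO wells and 100% = zero luminescence signal; higher percent means less beta-gal luminescence so fewer parasites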
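System – NIH/3T3 host cells with β-galactosidase reporter T. cruzi · Doses – single 50 nL compound addition per well in DMSO · Reagent – 5000 T. cruzi trypomastigotes/well · Medium – Low-serum DMEM with 2% FBS · Timing – ≥90 h infection period, 3 h prior cell attachment · Evaluation – parasite load inhibition, % · Technique – GalScreen luminescence, 60 min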
Mdm2-MdmX conf = human Mdm2/MdmX binding inhibition, confirmed; AID 489028; hit rate 55% among 10,000; inhibition, % at 8 µM; luminescent assay; shares compounds with Mdm2-MdmX inh; in the data active = inhibition above about 40%
Full FLuc ctr = inhibits full-length luciferase, flagging false Mdm2/MdmX hits | shares compounds with Mdm2-MdmX inh | SaOS-2 full-length luciferase counterscreen, luminescence | inhibition, % at 8 µM | hit rate 77% among 6,200;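 active = mean inhibition at 8 µM reaching about 37%, which flags the compound as non-specific, limit read from the data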;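 note: p53-null SaOS-2 cells with luciferase driven by a doxycycline-inducible promoter; compound on cells about two nights before reading with doxycycline added after day one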
* hit, by the source's call; ? = inconclusive; . = no result shown.

SMILES | UPR CHOP act | UPR XBP1 act | Beta cell apopt | CSC inhib | Mdm2-MdmX inh | T cruzi repl | Mdm2-MdmX conf | others
CN(C)C(=O)CCc1ccc2c3c([nH]c2c1)[C@]1(CCC2CCCC2)[C@@H](C(=O)N2CCOCC2)C[C@H](CC(=O)NCC24CC5CC(CC(C5)C2)C4)C(=O)N1CC3 | 6.4 | 12.7 | . | . | 70.0* | . | 63.2* | Full FLuc ctr=43.9*
O=C(Cc1csc(NC(=O)Nc2ccc(Cl)cc2)n1)NCc1ccccn1 | 6.7 | 2.4 | 3.7 | . | 5.9 | ? | .
O=C1c2ccccc2-c2onc3ccc(NCc4ccco4)c1c23 | -2.0 | 5.7 | 43.6 | 50.5 | 58.0* | 13.9 | 25.2
CCOC(=O)C1=C(C)NC(C)=C(C(=O)OCC)C1C(=O)OCC(=O)N(C)C1CCS(=O)(=O)C1 (stereo not drawn) | -2.2 | 0.1 | -1.9 | 2.6 | 14.2 | 0.9 | .
Cc1cc(NC(=O)/C=C/c2ccccc2Cl)n(-c2nc3ccccc3[nH]2)n1 | 9.0 | 4.4 | 38.4 | 36.9 | -8.2 | 46.8 | .
NC(=O)NC(=O)CN1C(=O)NC2(CCOc3ccccc32)C1=O (stereo not drawn) | -0.5 | -5.6 | -2.2 | -15.3 | -10.1 | -20.0 | .
CCC(C(=O)OCC(=O)Nc1ccc(F)cc1)c1ccccc1 (stereo not drawn) | -0.8 | 3.7 | -3.2 | 0.0 | -9.2 | . | .
CNC(=O)CC(CC(=O)c1ccccc1)c1ccccc1 (stereo not drawn) | 1.8 | 1.1 | -0.1 | 1.5 | 16.5 | . | .
O=C(NC(NC(=S)Nc1ccccc1Cl)C(Cl)(Cl)Cl)c1cccc(Cl)c1 (stereo not drawn) | 25.5 | -1.7 | 48.9 | 111.5* | 97.3* | 60.2* | 94.9* | Full FLuc ctr=22.0
COc1cccc(-c2nc(CS(=O)(=O)CC(=O)N3CCOCC3)c(C)o2)c1 | 0.6 | -6.1 | -3.7 | -2.2 | 2.9 | -10.0 | .
COc1nc(-c2ccccc2)cc(-c2ccc3c(c2)OCO3)c1C#N | 1.0 | 4.8 | 8.7 | 37.5 | 56.9* | -12.5 | 57.5* | Full FLuc ctr=58.4*
Cc1ccc(S(=O)(=O)N(C(=O)c2ccncc2)c2ccc(OC(=O)c3ccncc3)c3ccccc23)cc1 | 13.8 | -2.3 | -26.4 | 26.4 | 8.2 | 4.6 | .
O=C(CN1C(=O)c2ccccc2S1(=O)=O)N1CCN(c2ccc(F)cc2)CC1 | 1.1 | -0.9 | -4.0 | -6.3 | 30.3 | -9.1 | .
COc1ccc(-n2nc(C(=O)NCC(=O)Nc3cccc(Cl)c3)c3ccccc3c2=O)cc1OC | 4.9 | -9.4 | 10.0 | . | 79.8* | 29.5 | 47.7* | Full FLuc ctr=37.1*
CCc1nc(SCC(=O)N2CC(=O)Nc3ccccc32)c2c(C)c(C)sc2n1 | -1.8 | -3.3 | 19.8 | 3.8 | 38.5 | 14.6 | .
CC(C)N(CC(=O)Nc1ccc(Cl)cc1C(F)(F)F)C(=O)CCl | 3.3 | -2.7 | -6.5 | -5.9 | 63.1* | 82.6* | 11.1
NC(=O)CC(NC(=O)Cc1cccc2ccccc12)c1ccc(NC2CCN(Cc3ccccc3)CC2)c([N+](=O)[O-])c1 (stereo not drawn) | 1.4 | -0.8 | . | 3.7 | 55.3* | 12.3 | 13.8
CC1CCCC(C)N1CC(O)Cn1c2ccccc2c2ccccc21 (stereo not drawn) | 1.9 | -5.1 | 12.3 | -5.3 | 31.0 | 21.4 | .
COc1ccc(NS(=O)(=O)c2cc(OC)ccc2NC(=O)c2cc(C)oc2C)cc1 | -1.1 | -7.8 | 10.2 | 56.6 | 51.5* | 6.9 | 60.6* | Full FLuc ctr=48.5*
COc1cc(Br)cc(/C=N/NC(=O)Cc2ccc(C(F)(F)F)cc2[N+](=O)[O-])c1O | 0.0 | -2.3 | 99.8* | 40.4 | 52.3* | 29.1 | 70.2* | Full FLuc ctr=32.8
COc1cc(C(=O)Nc2ccc3c(c2)CCN3C(C)=O)cc(OC)c1OC | 1.5 | 4.5 | 11.2 | 61.5 | 59.3* | -3.8 | 58.8* | Full FLuc ctr=62.0*
CCOC(=O)c1sc(NC(=O)CN2C(=O)c3cccc4cccc(c34)C2=O)nc1C | 0.2 | -3.5 | -4.6 | 7.4 | 72.9* | 2.4 | 13.2
Cc1ccc(C(=O)c2no[n+]([O-])c2C(=O)c2ccc(C)cc2)cc1 | 35.8 | -6.0 | 3.7 | 36.1 | 50.7* | 12.1 | 8.8
CCCCOC(=O)Nc1nc2ccc([N+](=O)[O-])cc2s1 | 1.3 | -1.2 | 3.4 | -11.5 | 25.7 | -3.1 | .
Cc1ccc(S(=O)(=O)N2CCN(C(=O)c3cc(-c4cccs4)nn3-c3ccccc3)CC2)cc1 | 5.5 | 0.8 | -6.6 | 2.6 | 67.0* | -11.1 | 41.1* | Full FLuc ctr=88.0*
SMILES | UPR CHOP act | UPR XBP1 act | Beta cell apopt | CSC inhib | Mdm2-MdmX inh | T cruzi repl | Mdm2-MdmX conf | others
O=S(=O)(c1ccc(Cl)cc1)N1CCN(Cc2ccc(O)c3ncccc23)CC1 | -1.1 | 6.1 | 85.5* | 89.1* | 76.9* | 54.6* | 67.5* | Full FLuc ctr=25.0
Cc1ccc(NC(=O)CNC(=O)c2cccc(C)c2)nc1 | -0.2 | 0.1 | . | 42.6 | 75.7* | -8.4 | 47.9* | Full FLuc ctr=61.5*
CCOC(=O)N1CCN(C(=O)c2ccccc2N(Cc2ccccc2)S(=O)(=O)c2ccccc2)CC1 | -0.3 | -4.3 | . | -2.1 | -4.6 | -18.8 | .
COc1ccc(-n2c(C)c([N+](=O)[O-])c3ccc(O)c(CN4CCCCC4)c32)cc1 | -1.2 | 2.3 | 2.6 | 15.3 | 77.3* | 7.3 | 58.4* | Full FLuc ctr=28.9
CCc1nnc(NC(=O)CCS(=O)(=O)c2ccc(C)cc2)s1 | 0.5 | -0.9 | -7.2 | -14.9 | 41.6 | -7.8 | .
COc1ccc2[nH]c3c(Cl)ncnc3c2c1 | 0.5 | 3.1 | -1.3 | 2.8 | 7.8 | -14.2 | .
COc1cc2c3nnc(-c4ccccc4)c-3cn(Cc3ccccc3F)c2cc1OC | 0.6 | 9.5 | 15.8 | 23.2 | 84.1* | 50.7 | 53.0* | Full FLuc ctr=39.5*
CC(=O)Oc1ccc(Cl)cc1/C=C/c1ccc2ccccc2n1 | 3.0 | 3.1 | 7.1 | 49.1 | 2.9 | -4.3 | .
C/C(CC(=O)Nc1ccc(C)c(Cl)c1)=N\NC(=O)c1ccccn1 | 1.1 | 3.0 | -3.6 | -0.2 | -33.1 | 3.8 | .
CCC(=O)Nc1ccc(NC(=S)NC(=O)/C=C/c2ccco2)cc1 | 0.6 | -4.9 | -12.6 | -5.7 | 24.4 | -2.3 | .
COc1ccc(/C=C/c2cc(-c3ccc(C)cc3)o[n+]2C)cc1 | 1.0 | 0.3 | 115.6* | 92.0* | 73.9* | 59.0* | 95.9* | Full FLuc ctr=51.2*
Cc1ccc(C(=O)OCC(=O)Nc2cc(C(C)(C)C)nn2-c2ccccc2)c(O)c1 | -1.0 | -1.8 | 1.1 | -9.8 | 10.3 | -9.2 | .
CC(C)c1ccc(N=C2N=C(N)c3ccccc32)cc1 | 6.3 | 9.3 | -6.7 | 20.5 | 40.0 | -18.8 | .
COc1c(C)cc(C(=O)C2CCCN(Cc3cnc(N4CCOCC4)s3)C2)cc1C (stereo not drawn) | 1.5 | -2.1 | -0.9 | -6.2 | 23.1 | 39.9 | .
CNC(=S)N/N=C/c1cc(Br)c(OCc2ccncc2)c(OC)c1 | 0.9 | -0.6 | 1.2 | 6.1 | 25.9 | -11.5 | .
CC(C)c1ncc(S(=O)(=O)c2ccc(C(F)(F)F)cn2)c(N)n1 | 0.5 | -0.2 | 2.2 | -0.9 | 3.5 | 2.8 | .
O=C(COc1coc(CN2CCN(c3ccc(F)cc3)CC2)cc1=O)NCC1CCCO1 (stereo not drawn) | 0.9 | -1.0 | . | -0.3 | 12.0 | -9.2 | .
